The source made the active and inactive calls. The calls are words filed in the database; no cut-off is given here.
Key:
MCF7 [1] = experiment: Anticancer activity against human MCF7 cells assessed as cell viability at 30 uM after 72 hrs by sulforhodamine B assay relative to control; type: functional; conditions: MCF7, 72 h, read-out: Activity
MCF7 [2] = experiment: Anticancer activity against human MCF7 cells assessed as cell viability at 10 uM after 72 hrs by sulforhodamine B assay relative to control; type: functional; conditions: MCF7, 72 h, read-out: Activity
Hs-578T [3] = experiment: Anticancer activity against human Hs 578T cells assessed as cell viability at 30 uM after 72 hrs by sulforhodamine B assay relative to control; type: functional; conditions: read-out: Activity
[4] = Cytotoxicity against human MCF10A cells assessed as cell viability at 30 uM after 72 hrs by sulforhodamine B assay relative to control; type: cell-based, MCF-10A; conditions: read-out: Activity
Hs-578T [5] = experiment: Anticancer activity against human Hs 578T cells assessed as cell viability at 10 uM after 72 hrs by sulforhodamine B assay relative to control; type: functional; conditions: read-out: Activity
[6] = Cytotoxicity against human MCF10A cells assessed as cell viability at 10 uM after 72 hrs by sulforhodamine B assay relative to control; type: cell-based, MCF-10A; conditions: read-out: Activity
MCF-10A [7] = experiment: Cytotoxicity against human MCF10A cells after 72 hrs in presence of doxorubicin by sulforhodamine B assay; type: cell-based
MCF7 [8] = experiment: Induction of apoptosis in human MCF7 cells at IC50 after 48 hrs by Annexin-V-FITC/propidium iodide staining based flow cytometry; type: functional, cell-based
Method in brief: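 Floating and adherent cells were pooled and resuspended in binding buffer. Staining with FITC-annexin V and PI for 15 min at room temperature in the dark, followed by flow cytometry quadrant analysis normalised to untreated cells. Two independent experiments, triplicates within each.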

MCF7 [9] = experiment: Induction of apoptosis in human MCF7 cells assessed as increase in cleaved PARP level at IC50 after 24 hrs by Western blot analysis; type: functional, cell-based
Method in brief: (§1)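 MCF-7 cells at 70-80% confluence were treated at IC50 or with 0.5% DMSO for 24 h. Lysis in Tris/NaCl/EDTA buffer with NP-40, Triton X-100, phosphatase and protease inhibitors. 20 µg protein run on 12% SDS-PAGE and transferred to nitrocellulose. Probed overnight at 4 °C with anti-PARP (1:500) or anti-BIM (1:1000), then HRP secondaries and chemiluminescence. At least two independent experiments.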

MCF7 [10] = experiment: Induction of apoptosis in human MCF7 cells assessed as increase in Bim level at IC50 after 24 hrs by Western blot analysis; type: functional, cell-based; method in brief: as §1
MCF-10A [11] = experiment: Cytotoxicity against human MCF10A cells after 72 hrs by sulforhodamine B assay; type: cell-based
Method in brief: (§2)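 Cells seeded at 3000 cells/100 µL per well, left to adhere overnight (18-20 h), then exposed to a range of compound concentrations for 72 h. Vehicle control was 0.5% DMSO. Cytotoxicity was read by sulforhodamine B at 490 nm, with 690 nm as background. IC50 came from sigmoidal variable-slope nonlinear regression on log-transformed data, from at least three independent experiments, each in triplicate.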

MCF7 [12] = experiment: Anticancer activity against human MCF7 cells after 72 hrs by sulforhodamine B assay; type: functional, cell-based; conditions: MCF7, 72 h; method in brief: as §2
MCF7 [13] = experiment: Induction of microtubule disruption in human MCF7 cells at IC50 after 12 hrs by DAPI staining based microscopic analysis; type: cell-based
Method in brief: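 MCF-7 cells seeded at 2.0×10^5 per well and incubated overnight. Treatment at IC50 for 12 h, with 0.5% DMSO vehicle and paclitaxel (2 µM) as reference. Fixation in methanol for 20 min at -20 °C and blocking in 5% BSA. β-tubulin antibody (1:200) for 2 h, fluorescent secondary for 1 h, and DAPI nuclear counterstain. Confocal imaging with a 60x oil objective, 405/488 nm excitation.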

MCF7 [14] = experiment: Cell cycle arrest in human MCF7 cells at IC50 after 48 hrs by propidium iodide staining based flow cytometry; type: functional
Method in brief: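 MCF-7 cells seeded at 2.5×10^5 per well and grown overnight. […] Cells fixed in 70% ethanol for at least 30 min at 4 °C, then stained with PI (50 µg/mL) plus RNase A and Triton X-100 for 1 h in the dark at […]. Flow cytometry with 488 nm excitation gave the phase distribution. Two independent biological replicates.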

MCF7 [15] = experiment: Antiproliferative activity against human MCF7 cells at IC50 after 48 hrs by Brdu incorporation assay relative to control; type: functional
Method in brief: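 Labelling with 20 µM BrdU (final) for 6 h. FixDenat 30 min, then anti-BrdU-POD 90 min at room temperature. Substrate colour for 5-10 min, stopped with H2SO4, absorbance at 450 nm (reference 690 nm). Cell-free blanks included. At least three independent experiments in triplicate.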

Hs-578T [16] = experiment: Anticancer activity against human Hs 578T cells after 72 hrs by sulforhodamine B assay; type: functional, cell-based; method in brief: as §2
[17] = Selectivity index, ratio of IC50 for human MCF10A cells in presence of doxorubicin to IC50 for human MCF7 cells in presence of doxorubicin; type: toxicity; conditions: MCF10A cells and MCF7 cells, read-out: Ratio IC50
MCF7 [18] = experiment: Antiproliferative activity against human MCF7 cells after 72 hrs in presence of doxorubicin by sulforhodamine B assay; type: functional, cell-based; conditions: MCF7, 72 h
MCF7 [19] = experiment: Induction of apoptosis in human MCF7 cells assessed as decrease in Bcl-xL level at IC50 after 48 hrs by Western blot analysis
MCF7 [20] = experiment: Antimigratory activity against human MCF7 cells assessed as reduction in cell migration at half IC50 to IC50 after 12 to 48 hrs by microscopy based wound healing assay; type: functional
Method in brief: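 Wound healing: MCF-7 cells plated at 9.0 × 10^5 per 2 mL and grown overnight to confluence. Two scratches made with a pipette tip, then wash with PBS. Treatment at IC50 or ½ IC50, or 0.5% DMSO. Four positions per wound were imaged at 0, 12, 24 and 48 h at 100x. Migration distances were measured and normalised to control. Three independent experiments.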

Compound	viability at 30 µM (MCF7 [1]) [%]	viability at 10 µM (MCF7 [2]) [%]	viability at 30 µM (Hs-578T [3]) [%]	viability at 72 h, 30 µM [4] [%]	viability at 10 µM (Hs-578T [5]) [%]	viability at 72 h, 10 µM [6] [%]	IC50 (MCF-10A [11]) [µM]	IC50 (Hs-578T [16]) [µM]	also measured
COc1cc(Br)cc2c1OC(N)=C(C#N)C2CC(=O)c1ccc(Br)cc1 (stereo not drawn)	33.1	39.7	–	–	–	–	–	–	–
COC(=O)C1=C(N)Oc2ccc(Br)cc2C1CC(=O)c1ccc(Cl)cc1 (stereo not drawn)	32.4	67.6	–	–	–	–	–	–	–
COC(=O)C1=C(N)Oc2c(OC)cc(Br)cc2C1CC(=O)c1cccc(OC)c1 (stereo not drawn)	94.9	142	–	–	–	–	–	–	–
O=C(/C=C/c1cc(F)cc(F)c1O)c1ccccc1	37.6	110	114	41.4	96.5	37.4	–	–	–
COC(=O)C1=C(N)Oc2ccc(Br)cc2C1CC(=O)c1ccccc1 (stereo not drawn)	41.3	107	–	–	–	–	–	–	–
Cc1ccc(C(=O)/C=C/c2cc(Cl)ccc2O)cc1	27.7	36.8	70.5	51.1	66.3	33.5	24.2	4.8	IC50 (MCF-10A [7]): 1.1 µM; Activity (MCF7 [8]): inactive; Activity (MCF7 [9]): Active; Activity (MCF7 [10]): Active; IC50 (MCF7 [12]): 3.98 µM; Activity (MCF7 [13]): inactive; Activity (MCF7 [14]): inactive; Activity (MCF7 [15]): >50%; selectivity ratio [17]: 3.07; IC50 (MCF7 [18]): 0.27 µM; Activity (MCF7 [19]): Active; Activity (MCF7 [20]): inactive
COC(=O)C1=C(N)Oc2ccc(Br)cc2C1CC(=O)c1ccc(Br)cc1 (stereo not drawn)	34.8	72.5	94.8	43.2	90	39.9	–	–	–
COc1cc(Br)cc(/C=C/C(=O)c2ccc(Br)cc2)c1O	48.3	64.6	–	–	–	–	–	–	–
COC(=O)C1=C(N)Oc2ccc(Cl)cc2C1CC(=O)c1ccccc1 (stereo not drawn)	44.2	87.2	–	–	–	–	–	–	–
COc1ccc(O)c(/C=C/C(=O)c2ccc(Cl)cc2)c1	29.3	86.9	102	48	106	35.7	–	–	–
Cc1ccc(C(=O)/C=C/c2cc(Br)ccc2O)cc1	31.8	27.3	46.7	49.4	55.8	32.4	6.52	1.6	IC50 (MCF7 [12]): 2 µM
N#CC1=C(N)Oc2ccc(Br)cc2C1CC(=O)c1ccc(Br)cc1 (stereo not drawn)	34.2	47.2	93.8	43.6	67.6	32.6	14.7	16.5	IC50 (MCF7 [12]): 7.24 µM
COc1cccc(C(=O)/C=C/c2cc(Cl)ccc2O)c1	26.3	38.2	–	–	–	–	–	–	–
COc1cccc(C(=O)CC2C(C#N)=C(N)Oc3ccc(Br)cc32)c1 (stereo not drawn)	34.4	51.2	37.9	43.7	71.5	101	18.9	10.3	IC50 (MCF7 [12]): 5.94 µM
COc1cccc2c1C(=O)c1c(O)c3c(c(O)c1C2=O)C[C@@](O)(C(=O)CO)C[C@@H]3O[C@H]1C[C@H](N)[C@H](O)[C@H](C)O1 [DOXORUBICIN]	–	–	–	–	–	–	1.54	0.52	–
Cc1ccc(C(=O)/C=C/c2cccc(Br)c2)cc1	34	60.4	–	–	–	–	–	–	–

Source: ChEMBL document CHEMBL4270591, “Exploitation of new chalcones and 4H-chromenes as agents for cancer treatment” (Eur J Med Chem, 2018)
